This is an account of results in ChEMBL document CHEMBL2331171, “Anti-malarial activity of new N-acetyl-L-leucyl-L-leucyl-L-norleucinal (ALLN) derivatives against Plasmodium falciparum” (Bioorg Med Chem Lett, 2013).

Where a SMILES comes first, the peptide text is derived from it. [ ]: non-standard residue; d: D form. Nle = CCCC[C@H](N)C(=O)O

One data set deals with Plasmodium falciparum. The data set is described as follows: Antimalarial activity against Plasmodium falciparum FCR-3 infected in erythrocytes assessed as reduction in parasitemia after 72 hrs by light microscopic analysis. Type of data set: functional, cell-based. The following applies: FCR-3/Gambia. An outline of the steps:
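P. falciparum FCR3 in erythrocytes exposed to compounds; parasitemia (parasite content of erythrocytes) counted microscopically; concentration giving 50% growth inhibition derived. Mean SD of three independent experiments, each in triplicate.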
What is called IC50 is the concentration needed to halve the response being measured. Take `CC(C)(C)OC(=O)N[C@H](CCCNC(=O)OCc1ccccc1)C(=O)N[C@H](/C=C/C(=O)N1CCCC1)Cc1ccccc1`: the IC50 stood at 11.4 µM.

Regarding `CNC(=O)/C=C/[C@H](Cc1ccccc1)NC(=O)[C@@H](CCCNC(=O)OCc1ccccc1)NC(=O)OC(C)(C)C`, the half-maximal inhibitory concentration (IC50) was 5 µM.

Take `CCNC(=O)/C=C/[C@H](Cc1ccccc1)NC(=O)[C@@H](CCCNC(=O)OCc1ccccc1)NC(=O)OC(C)(C)C`: the IC50 was above 100 µM.

With `CC(C)NC(=O)/C=C/[C@H](Cc1ccccc1)NC(=O)[C@@H](CCCNC(=O)OCc1ccccc1)NC(=O)OC(C)(C)C`, the IC50 is 9.29 µM.

In the case of `CC(C)(C)OC(=O)N[C@H](CCCNC(=O)OCc1ccccc1)C(=O)N[C@H](/C=C/C=C/C(=O)N1CCCC1)Cc1ccccc1`, the IC50 was above 100 µM.

`CN(C)C(=O)/C=C/C=C/[C@H](Cc1ccccc1)NC(=O)[C@@H](CCCNC(=O)OCc1ccccc1)NC(=O)OC(C)(C)C`: the half-maximal inhibitory concentration (IC50) was above 100 µM.

Regarding `CNC(=O)/C=C/C=C/[C@H](Cc1ccccc1)NC(=O)[C@@H](CCCNC(=O)OCc1ccccc1)NC(=O)OC(C)(C)C`, the IC50 was determined as 23.6 µM.

With `CC(C)(C)OC(=O)N[C@H](CCCNC(=O)OCc1ccccc1)C(=O)N[C@H](/C=C/C=C/C(=O)N1CCCCC1)Cc1ccccc1`, the half-maximal inhibitory concentration (IC50) was determined as 15.7 µM.

For the molecule `CNC(=O)/C=C/[C@H](Cc1ccccc1)NC(=O)[C@@H](CCCNC(=O)OCc1ccccc1)NCc1ccccc1`, the IC50 was found to be 15.3 µM.

Turning to `CNC(=O)/C=C/[C@H](Cc1ccccc1)NC(=O)[C@@H](CCCNC(=O)OCc1ccccc1)NCc1cc(OC)cc(OC)c1`, the IC50 stood at 16.4 µM.

Regarding `CNC(=O)/C=C/[C@H](Cc1ccccc1)NC(=O)[C@@H](CCCNC(=O)OCc1ccccc1)NCc1ccc(OC)cc1`, the half-maximal inhibitory concentration (IC50) turned out to be 16.7 µM.

As for `CNC(=O)/C=C/[C@H](Cc1ccccc1)NC(=O)[C@@H](CCCNC(=O)OCc1ccccc1)NCc1cccc(C)c1`, the IC50 stood at 5 µM.

In the case of `CNC(=O)/C=C/[C@H](Cc1ccccc1)NC(=O)[C@@H](CCCNC(=O)OCc1ccccc1)NC(C)C`, the concentration for half-maximal inhibition (IC50) came to 56.3 µM.

Consider `CCCC[C@@H](C=O)NC(=O)[C@H](CC(C)C)NC(=O)[C@H](CC(C)C)NC(C)=O` (Ac-Leu-Leu-[Nle]-aldehyde), for which the half-maximal inhibitory concentration (IC50) came out at 0.64 µM.

System in another data set: not listed separately
The data set is described as follows: Cytotoxicity against human HeLa cells assessed as growth inhibition after 48 hrs by MTS assay. The class given is cell-based.
Conditions: not given
(In general: Tetrazolium assays rely on reduction of a dye to a coloured formazan, in cell work by metabolically active cells.)
As a reminder, the CC50 is the concentration giving 50% cytotoxicity. Regarding `CC(C)(C)OC(=O)N[C@H](CCCNC(=O)OCc1ccccc1)C(=O)N[C@H](/C=C/C(=O)N1CCCC1)Cc1ccccc1`, the CC50 at 48 h stood at 153 µM.

For the molecule `CNC(=O)/C=C/[C@H](Cc1ccccc1)NC(=O)[C@@H](CCCNC(=O)OCc1ccccc1)NC(=O)OC(C)(C)C`, the half-maximal cytotoxic concentration (CC50) at 48 h was 1060 µM.

As to `CCNC(=O)/C=C/[C@H](Cc1ccccc1)NC(=O)[C@@H](CCCNC(=O)OCc1ccccc1)NC(=O)OC(C)(C)C`, the CC50 at 48 h is 2000 µM.

Take `CC(C)NC(=O)/C=C/[C@H](Cc1ccccc1)NC(=O)[C@@H](CCCNC(=O)OCc1ccccc1)NC(=O)OC(C)(C)C`: the 50% cytotoxic concentration (CC50) at 48 h was found to be 314 µM.

For the molecule `CC(C)(C)OC(=O)N[C@H](CCCNC(=O)OCc1ccccc1)C(=O)N[C@H](/C=C/C=C/C(=O)N1CCCC1)Cc1ccccc1`, the CC50 at 48 h stood at 53.1 µM.

On to `CN(C)C(=O)/C=C/C=C/[C@H](Cc1ccccc1)NC(=O)[C@@H](CCCNC(=O)OCc1ccccc1)NC(=O)OC(C)(C)C`, for which the cytotoxic concentration (CC50) at 48 h is 117 µM.

On to `CNC(=O)/C=C/C=C/[C@H](Cc1ccccc1)NC(=O)[C@@H](CCCNC(=O)OCc1ccccc1)NC(=O)OC(C)(C)C`, for which the CC50 at 48 h came to 281 µM.

With `CC(C)(C)OC(=O)N[C@H](CCCNC(=O)OCc1ccccc1)C(=O)N[C@H](/C=C/C=C/C(=O)N1CCCCC1)Cc1ccccc1`, the half-maximal cytotoxic concentration (CC50) at 48 h was 175 µM.

`CNC(=O)/C=C/[C@H](Cc1ccccc1)NC(=O)[C@@H](CCCNC(=O)OCc1ccccc1)NCc1ccccc1`: the CC50 at 48 h amounted to 253 µM.

In the case of `CNC(=O)/C=C/[C@H](Cc1ccccc1)NC(=O)[C@@H](CCCNC(=O)OCc1ccccc1)NCc1cc(OC)cc(OC)c1`, the CC50 at 48 h was 259 µM.

As to `CNC(=O)/C=C/[C@H](Cc1ccccc1)NC(=O)[C@@H](CCCNC(=O)OCc1ccccc1)NCc1ccc(OC)cc1`, the CC50 at 48 h turned out to be 461 µM.

With `CNC(=O)/C=C/[C@H](Cc1ccccc1)NC(=O)[C@@H](CCCNC(=O)OCc1ccccc1)NCc1cccc(C)c1`, the half-maximal cytotoxic concentration (CC50) at 48 h amounted to 242 µM.

For the molecule `CNC(=O)/C=C/[C@H](Cc1ccccc1)NC(=O)[C@@H](CCCNC(=O)OCc1ccccc1)NC(C)C`, the CC50 at 48 h worked out at 611 µM.

Turning to `CCCC[C@@H](C=O)NC(=O)[C@H](CC(C)C)NC(=O)[C@H](CC(C)C)NC(C)=O` (Ac-Leu-Leu-[Nle]-aldehyde), the 50% cytotoxic concentration (CC50) at 48 h worked out at 25.1 µM.

System in a further data set: not listed separately
The data set is described as follows: Therapeutic index, ratio of CC50 for human HeLa cells to IC50 for Plasmodium falciparum FCR-3. Type of data set: cell-based. Conditions: HeLa cells versus Plasmodium falciparum FCR-3, read-out: Ratio CC50/IC50.
As for `CC(C)(C)OC(=O)N[C@H](CCCNC(=O)OCc1ccccc1)C(=O)N[C@H](/C=C/C(=O)N1CCCC1)Cc1ccccc1`, the selectivity ratio was 13.4.

For the molecule `CNC(=O)/C=C/[C@H](Cc1ccccc1)NC(=O)[C@@H](CCCNC(=O)OCc1ccccc1)NC(=O)OC(C)(C)C`, the selectivity ratio came out at 157.

Consider `CC(C)NC(=O)/C=C/[C@H](Cc1ccccc1)NC(=O)[C@@H](CCCNC(=O)OCc1ccccc1)NC(=O)OC(C)(C)C`, for which the selectivity ratio was determined as 33.8.

As for `CNC(=O)/C=C/C=C/[C@H](Cc1ccccc1)NC(=O)[C@@H](CCCNC(=O)OCc1ccccc1)NC(=O)OC(C)(C)C`, the selectivity ratio stood at 11.9.

With `CC(C)(C)OC(=O)N[C@H](CCCNC(=O)OCc1ccccc1)C(=O)N[C@H](/C=C/C=C/C(=O)N1CCCCC1)Cc1ccccc1`, the selectivity ratio turned out to be 11.2.

Take `CNC(=O)/C=C/[C@H](Cc1ccccc1)NC(=O)[C@@H](CCCNC(=O)OCc1ccccc1)NCc1ccccc1`: the selectivity ratio worked out at 16.5.

On to `CNC(=O)/C=C/[C@H](Cc1ccccc1)NC(=O)[C@@H](CCCNC(=O)OCc1ccccc1)NCc1cc(OC)cc(OC)c1`, for which the selectivity ratio was found to be 15.8.

Turning to `CNC(=O)/C=C/[C@H](Cc1ccccc1)NC(=O)[C@@H](CCCNC(=O)OCc1ccccc1)NCc1ccc(OC)cc1`, the selectivity ratio is 27.6.

Turning to `CNC(=O)/C=C/[C@H](Cc1ccccc1)NC(=O)[C@@H](CCCNC(=O)OCc1ccccc1)NCc1cccc(C)c1`, the selectivity ratio is 48.3.

For `CNC(=O)/C=C/[C@H](Cc1ccccc1)NC(=O)[C@@H](CCCNC(=O)OCc1ccccc1)NC(C)C`, the selectivity ratio is 10.8.

Turning to `CCCC[C@@H](C=O)NC(=O)[C@H](CC(C)C)NC(=O)[C@H](CC(C)C)NC(C)=O` (Ac-Leu-Leu-[Nle]-aldehyde), the selectivity ratio amounted to 39.2.
